Measured values pooled from the literature.
CNR2: Cannabinoid receptor 2 (CNR2, Homo sapiens, UniProt P34972)
MMP2: 72 kDa type IV collagenase (MMP2, Homo sapiens, UniProt P08253)
ADRB2: Beta-2 adrenergic receptor (ADRB2, Homo sapiens, UniProt P07550)
CYP1B1: Cytochrome P450 1B1 (CYP1B1, Homo sapiens, UniProt Q16678)
SETD7: Histone-lysine N-methyltransferase SETD7 (SETD7, Homo sapiens, UniProt Q8WTS6)
SLC22A2: Solute carrier family 22 member 2 (SLC22A2, Homo sapiens, UniProt O15244)
DDR1: Epithelial discoidin domain-containing receptor 1 (DDR1, Homo sapiens, UniProt Q08345)
P2RY6: P2Y purinoceptor 6 (P2RY6, Homo sapiens, UniProt Q15077)
Trpc6: Short transient receptor potential channel 6 (Trpc6, Mus musculus, UniProt Q61143)
Akr1b1: Aldo-keto reductase family 1 member B1 (Akr1b1, Rattus norvegicus, UniProt P07943)
HDAC7: Histone deacetylase 7 (HDAC7, Homo sapiens, UniProt Q8WUI4)

Cc1c(C(=O)N[C@H]2CCC[C@H](O)C2)nc(-c2ccc(Cl)cc2Cl)n1-c1ccc(OS(=O)(=O)CCC(F)(F)F)cc1 (relative stereo)
IC50 (CNR2; GTPγS binding, antagonist; cell membranes): 0.425 µM

Cc1noc(-c2cc3cc(-c4nc(C(=O)NCc5cccnc5)[nH]c4C)ccc3[nH]2)n1
IC50 (MMP2; enzyme activity, inhibitor): > 20 µM

Cc1c(C(=O)NN2CCCCC2)nc(-c2ccc(Cl)cc2Cl)n1-c1ccc(OS(=O)(=O)CCC(C)C)cc1
IC50 (CNR2; GTPγS binding, antagonist; cell membranes): 0.271 µM

CN(C)CCC1(c2ccc(Cl)cc2)Cc2ccccc2C(=O)O1 (centres unmarked)
IC50 (ADRB2; ligand displacement, radioligand; cell membranes): 86.8 µM

CC(C)=CCc1c(O)cc(O)c2c1O[C@H](c1ccc(O)cc1)CC2=O
IC50 (CYP1B1; enzyme activity, inhibitor, fluorescence; 15 min, pH 7.4): 0.41 µM

CCCN(CCC)CCc1cccc2c1CC(=O)N2
IC50 (ADRB2; ligand displacement, radioligand; cell membranes): 200 µM

Cc1c(C(=O)N[C@H]2CCCC[C@H]2N)nc(-c2ccc(Cl)cc2Cl)n1-c1ccc(OS(=O)(=O)CCC(F)(F)F)cc1 (racemic)
IC50 (CNR2; GTPγS binding, antagonist; cell membranes): 0.805 µM

Cn1nc(C(=O)NCc2ccc(C(=O)O)cc2)cc1-c1ccc2[nH]c(-c3ccncc3)cc2c1
IC50 (MMP2; enzyme activity, inhibitor): > 22 µM

CC/C(=C(\c1ccccc1)c1ccc(OCCN(C)C)cc1)c1ccccc1
IC50 (SETD7; enzyme activity, inhibitor): > 333 µM

Cc1noc(-c2cc3cc(-c4nc(C(=O)NCc5ccncc5)[nH]c4C)ccc3[nH]2)n1
IC50 (MMP2; enzyme activity, inhibitor): > 20 µM

CCS(=O)(=O)N1CC(CC#N)(n2cc(-c3ncnc4[nH]ccc34)cn2)C1
IC50 (SLC22A2; transporter uptake, inhibitor, radiometric; 2 min): 11.6 µM

CC(C)(C)n1nc(-c2ccc3nc(OC4CC4)ccc3c2)c(C(N)=O)c1N
IC50 (Casein kinase I isoform alpha (CSNK1A1, Homo sapiens, UniProt P48729); cell-free assay, inhibitor): > 10 µM

O=C(NO)c1ccc(CN(c2cnccn2)c2cnccn2)cc1
IC50 (Polyamine deacetylase HDAC10 (HDAC10, Homo sapiens, UniProt Q969S8); enzyme activity, inhibitor, fluorescence): > 10 µM

CC[C@H](C)[C@H](NC(C)=O)C(=O)N[C@@H](CCC(=O)O)C(=O)N[C@H](C(=O)N[C@H](C=O)CC(=O)O)[C@@H](C)O
IC50 (Caspase-2 (Homo sapiens, UniProt P42575); enzyme activity, inhibitor): 0.109 µM

CNC(=O)c1cc2c(Oc3ccc(NC(=O)C4(C(=O)Nc5ccc(F)cc5)CC4)cc3)ccnc2cc1OC
IC50 (DDR1; enzyme activity, inhibitor, radiometric): 0.013 µM

Cn1nc(C(=O)NCc2ccc(C(=O)O)cc2)cc1-c1ccc2[nH]c(-c3cccnc3)cc2c1
IC50 (MMP2; enzyme activity, inhibitor): > 20 µM

COc1cc(N)c(Cl)cc1C(=O)CCC1CCN(CCNS(C)(=O)=O)CC1
IC50 (ADRB2; ligand displacement, radioligand; cell membranes): 62.6 µM

CC[Si](C#Cc1ccc2c(c1)C=C([N+](=O)[O-])C(C(F)(F)F)O2)(CC)CC (centres unmarked)
IC50 (P2RY6; calcium signal, antagonist): ~1 µM

CC/C(=C(\c1ccc(O)cc1)c1ccc(OCCN(C)C)cc1)c1ccccc1
IC50 (SETD7; enzyme activity, inhibitor): > 333 µM

CN(CCC(=O)O)C(=O)c1ccc2c(c1)CC[C@@H]1[C@@H]2CC[C@]2(C)C(c3cncc(F)c3)=CC[C@@H]12
IC50 (Ileal sodium/bile acid cotransporter (SLC10A2, Homo sapiens, UniProt Q12908); transporter uptake, inhibitor): 49 µM

O=C(c1ccc(Cl)s1)N(CCN1CCCC1)c1nc2ccccc2s1
IC50 (Trpc6; calcium signal, fluorescence): 8.8 µM

COc1ccc2nc(/N=C3/NC(=O)C(=Cc4ccccc4)S3)sc2c1
IC50 (Akr1b1; enzyme activity, inhibitor, absorbance; pH 6.2): > 50 µM

Cn1cc(-c2cc3cc(-c4cc(C(=O)NCc5ccc(C(=O)O)cc5)nn4C)ccc3[nH]2)cn1
IC50 (MMP2; enzyme activity, inhibitor): > 20 µM

COc1cc(O)c(CC=C(C)C)c(O)c1C(=O)/C=C/c1ccc(O)cc1
IC50 (CYP1B1; enzyme activity, inhibitor, fluorescence; 15 min, pH 7.4): 0.34 µM

COc1ccc2c3ccnc(C(F)(F)F)c3n(CCCCN)c2c1
IC50 (Serine/threonine-protein kinase haspin (HASPIN, Homo sapiens, UniProt Q8TF76); enzyme activity, inhibitor, TR-FRET): 0.1 µM

COc1cc(N)c(Cl)cc1C(=O)NC1CCN(CCCOc2ccc(F)cc2)CC1OC (centres unmarked)
IC50 (ADRB2; ligand displacement, radioligand; cell membranes): 587 µM

COc1cccc2sc(N(CCN(C)C)C(=O)c3ccc4c(c3)CCCC4)nc12
IC50 (Trpc6; calcium signal, fluorescence): 4.2 µM

Cc1ccc(NC(=O)c2ccc(C)c(C(F)(F)F)c2)cc1C#Cc1nn(C2CCC(O)CC2)c2ncnc(N)c12 (centres unmarked)
IC50 (DDR1; enzyme activity, inhibitor, radiometric): 0.015 µM

COc1ccc2nc(/N=C3/NC(=O)C(=Cc4cc(OC)c(O)c(OC)c4)S3)sc2c1
IC50 (Akr1b1; enzyme activity, inhibitor, absorbance; pH 6.2): 10.5 µM

CCCC[C@H](NC(=O)[C@H](C)c1c(C)[nH]c2ccc(O)cc12)c1ncc(-c2cc3ccccc3nc2OC)[nH]1
IC50 (HDAC7; enzyme activity, inhibitor): > 45 µM

Cc1ccc(S(=O)(=O)N2C(=O)COC23C=CC(=O)C=C3)cc1
IC50 (MMP2; enzyme activity, inhibitor, fluorescence): 6.8 µM

O=C(Nc1ccc(Cl)cc1)Nc1cccc(-c2ccc[nH]2)c1
IC50 (CNR2; calcium signal, antagonist): > 10 µM

CCCC[C@H](NC(=O)C1CN(C)C1)c1ncc(-c2cc3ccccc3nc2OC)[nH]1
IC50 (HDAC7; enzyme activity, inhibitor): > 30 µM

Cc1c(C(=O)NN2CCCCC2)nc(-c2ccc(Cl)cc2Cl)n1-c1ccc(OS(=O)(=O)CCC(F)(F)F)cc1
IC50 (CNR2; GTPγS binding, antagonist; cell membranes): 0.288 µM

CN(C)CCN(C(=O)c1ccc(Cl)s1)c1nc2ccccc2s1
IC50 (Trpc6; calcium signal, fluorescence): 15.1 µM

CN/C(=N/CCSCc1nc[nH]c1C)NC#N
IC50 (SLC22A2; transporter uptake, inhibitor; MDCK-II): 17 µM

Cn1nc(C(=O)NCc2ccc(C(=O)O)cc2)cc1-c1ccc2[nH]c(-c3ccncn3)cc2c1
IC50 (MMP2; enzyme activity, inhibitor): > 20 µM

CN1CCN(c2ccc(Nc3ncc4cc(C#N)c(=O)n(C5CCCC5)c4n3)cc2)CC1
IC50 (Protein kinase C epsilon type (PRKCE, Homo sapiens, UniProt Q02156); enzyme activity, inhibitor): 6.31 µM

CCC1(c2ccc(C)cc2)C(=O)N(C(=O)OC(C)C)N1C(=O)OC(C)C (centres unmarked)
IC50 (Monoacylglycerol lipase ABHD6 (Abhd6, Mus musculus, UniProt Q8R2Y0); enzyme activity, inhibitor): 3 µM

COc1ccc2nc(/N=C3/NC(=O)C(=Cc4cc(I)c(O)c(OC)c4)S3)sc2c1
IC50 (Akr1b1; enzyme activity, inhibitor, absorbance; pH 6.2): > 50 µM

Cc1cnc(-c2ccc(-c3ccc(NC(=O)Nc4c(F)cc(F)cc4F)cc3F)c3c2C(=O)NC3)[nH]1
IC50 (DDR1; enzyme activity, inhibitor): 0.0538 µM

Cc1noc(-c2cc3cc(-c4nc(C(=O)NCc5ccc(=O)[nH]c5)[nH]c4C)ccc3[nH]2)n1
IC50 (MMP2; enzyme activity, inhibitor): > 24 µM

O=[N+]([O-])C1=Cc2ccccc2OC1C(F)(F)F (centres unmarked)
IC50 (P2RY6; calcium signal, antagonist, fluorescence): 2.62 µM

Nc1ccc(-c2ccncc2)cc1NC(=O)N1CCCC1
IC50 (HDAC7; enzyme activity, inhibitor): > 33.3 µM

COc1ccc(/C=C2\SC(=Nc3nc4ccc(OC)cc4s3)NC2=O)cc1
IC50 (Akr1b1; enzyme activity, inhibitor, absorbance; pH 6.2): 4.35 µM

N=C(N)NCCCC(NC(=O)C(c1ccccc1)c1ccccc1)C(=O)NCc1ccc(O)cc1 (centres unmarked)
IC50 (ADRB2; ligand displacement, radioligand; cell membranes): 63.1 µM

CCOCc1nc(O)c(-c2nnc(Cc3ccc(Cl)cn3)o2)c(O)c1-c1c(OC)cccc1OC
IC50 (ADRB2; ligand displacement, radioligand): > 30 µM
